Laboratory results as given in ChEMBL document CHEMBL3259564, “Synthesis and evaluation of immunostimulant plasmalogen lysophosphatidylethanolamine and analogues for natural killer T cells” (Bioorg Med Chem, 2014).
Active and inactive are the calls of the source. No cut-off for these calls is given here.

Columns and labels:
[1] = organism: Mus musculus; assay: Immunostimulatory activity in C57BL/6 mouse splenocytes assessed as IFN-gamma production at 100 ng/ml after 72 hrs by ELISA; type: functional, cell-based
How it was run: (§1)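 C57BL/6 mouse splenocytes were cultured for 72 h with compound at 100 ng/mL or DMSO vehicle in RPMI1640 with 10% FCS, humidified 5% CO2. IFN-γ and IL-4 in the supernatants were measured by ELISA. Assays were run in triplicate and reported as mean ± SD.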

[2] = test system: 2H4; assay: Immunostimulatory activity in mouse NKT hybridoma 2H4 cells assessed as IL-2 production at 100 ng/ml after 24 hrs by plate-bound mCD1d presenting assay; type: functional, cell-based
How it was run: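 Plates were coated with mouse CD1d protein overnight at 4 °C, PBS-washed and blocked with PBS/10% FCS for 1 h. Compound at 100 ng/mL was loaded for 24 h at 37 °C, then washed off. 2H4 NKT hybridoma cells were added, and IL-2 was measured by ELISA after 24 h. Data are mean ± SD of three independent experiments, with Student's t test against vehicle.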

[3] = test system: Mus musculus; assay: In vivo immunostimulatory activity in C57BL/6 mouse assessed as increase in serum IFN-gamma level at 1 ug, ip after 24 hrs by ELISA; type: functional, organism-based
How it was run: (§2)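 C57BL/6 mice were given compound by intraperitoneal injection. Serum IFN-γ and IL-4 were measured at 2 h and at a later time point. Data are mean ± SD.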

[4] = organism: Mus musculus; assay: Immunostimulatory activity in C57BL/6 mouse splenocytes assessed as IL-4/IFN-gamma ratio at 100 ng/ml after 72 hrs by ELISA; type: functional, cell-based
How it was run: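 Whole C57BL/6 splenocytes were given compound at 100 ng/mL or DMSO for 72 h in RPMI1640 with 10% FCS. Supernatant IL-4 and IFN-γ were measured by ELISA. The IL-4/IFN-γ ratio was normalized to the DMSO control. Triplicate, mean ± SD.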

[5] = test system: Mus musculus; assay: In vivo immunostimulatory activity in C57BL/6 mouse assessed as increase in serum IFN-gamma level at 1 ug, ip after 2 hrs by ELISA; type: functional, organism-based; how it was run: as §2
[6] = test system: Mus musculus; assay: In vivo immunostimulatory activity in C57BL/6 mouse assessed as increase in serum IL-4 level at 1 ug, ip after 2 to 24 hrs by ELISA; type: functional, organism-based; how it was run: as §2
[7] = organism: Mus musculus; assay: Immunostimulatory activity in C57BL/6 mouse splenocytes assessed as IL-4 production at 100 ng/ml after 72 hrs by ELISA; type: functional, cell-based; how it was run: as §1

Structure (SMILES) | Activity [1] | Activity [2] | Activity [3] | Activity [4] | Activity [5] | Activity [6] | Activity [7]
CCCCCCCC/C=C\CCCCCCCCCCCCOC[C@@H](O)COP(=O)(O)OCCN | Active | Active | inactive | Active | Active | Active | Active
CCCCCCCC/C=C\CCCCCCCCC#COC[C@@H](O)COP(=O)(O)OCCN | Active | Active | inactive | Active | Active | Active | Active
CCCCC/C=C\C/C=C\CCCCCCCC/C=C\OC[C@@H](O)COP(=O)(O)OCCN | Active | Active | inactive | Active | Active | Active | 
CCCCCCCC/C=C\CCCCCCCC(=O)OC[C@@H](O)COP(=O)(O)OCCN | Active | Active | inactive | Active | Active | Active | Active
CCCCCCCCCCCCCC/C=C\OC[C@@H](O)COP(=O)(O)OCCN | Active |  |  | Active | Active | Active | Active
CCCCC/C=C\C/C=C\CCCCCCCCC#COC[C@@H](O)COP(=O)(O)OCCN | Active | Active | inactive | Active | Active | Active | 
